IMP-1 inh-1 – IMP-1 metallo-beta-lactamase inhibitors, primary screen, biochemical, epi-absorbance readout, Pseudomonas aeruginosa enzyme | metallo-beta-lactamase IMP-1 (Pseudomonas aeruginosa) | purified IMP-1, nitrocefin hydrolysis, epi-absorbance fluorescence | inhibition, % at 5.6 µM | hit rate 0.45% among 290,000 | AID 1556, 2009;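 active means inhibition above the mean plus 3 SD of all compounds in the same screening run, cut at about 4.5% in these data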
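Material – recombinant IMP-1 enzyme, purified · Amount – IMP-1 0.2 nM before substrate addition · Medium – HEPES buffer pH 7.1 with ZnSO4 and Brij 35 · Timing – 25 °C, 15 min preincubation, 25 min reaction · Measured by – plate fluorescence quenching by hydrolysis product, ex 480/em 530 nm · Read-out – percent enzyme inhibition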
ATG4B inhibitor – ATG4B protease inhibitors, primary screen, biochemical, fluorescence, uHTS; Cysteine protease ATG4B (Homo sapiens), Q9Y4P1; ATG4B cleavage of LC3-PLA2, NBD-HPC fluorescence, 1 h; inhibition, % at 8.33 µM; hit rate 0.51% among 340,000; AID 504462, 2011; in the data active means inhibition above about 40%
Target sequence (Q9Y4P1 whole entry, looked up): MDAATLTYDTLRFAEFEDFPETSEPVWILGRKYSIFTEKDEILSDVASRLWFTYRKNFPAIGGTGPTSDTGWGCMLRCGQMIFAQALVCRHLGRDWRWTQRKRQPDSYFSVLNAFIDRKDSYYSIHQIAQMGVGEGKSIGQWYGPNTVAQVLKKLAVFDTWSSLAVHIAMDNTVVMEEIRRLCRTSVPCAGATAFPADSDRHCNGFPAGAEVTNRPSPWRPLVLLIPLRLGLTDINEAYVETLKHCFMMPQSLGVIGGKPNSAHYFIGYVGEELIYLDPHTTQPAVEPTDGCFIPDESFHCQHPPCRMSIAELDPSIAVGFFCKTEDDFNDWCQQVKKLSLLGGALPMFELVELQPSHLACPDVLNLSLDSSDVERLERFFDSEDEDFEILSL
VIM-2 inhibitor – VIM-2 metallo-beta-lactamase inhibitors, primary screen, biochemical, epi-absorbance readout, Pseudomonas aeruginosa enzyme; hit rate 0.89% among 290,000; inhibition, % at 5.6 µM; purified VIM-2, nitrocefin hydrolysis, epi-absorbance fluorescence;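 active means inhibition above the mean of all tested compounds plus 3 SD, cutoff set per screening run, cut at about 7.5% in these data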;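 further: red hydrolysis product quenches plate fluorescence so inhibitors raise well fluorescence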
beta cell repl – inducers of MIN6 beta-cell proliferation, primary screen, ATP luminescence, uHTS; proliferation, % at 10 µM; AID 2380, 2010; hit rate 0.29% among 330,000; MIN6 cells proliferation, ATPlite luminescence, 48 h; cells starved in 0.2% serum; 100% = growth in 10% serum;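 active means compounds whose signal lies at least 3.5 SD above the mean of all wells on their plate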
PvdQ acylase – P. aeruginosa PvdQ acylase inhibitors, primary screen, biochemical, fluorescence, plate reader and imaging, single point. inhibition, % at 10 µM. purified PvdQ acylase. AID 488965, 2010. hit rate 0.063% among 340,000; in the data active means inhibition above about 30%, passing the limit was not always enough
HKDC1 inhibitor – HKDC1 hexokinase inhibitors, primary screen, biochemical, fluorescence, uHTS; hit rate 0.16% among 340,000; recombinant HKDC1, G6PDH/diaphorase resazurin coupled fluorescence; inhibition, % at 20 µM; AID 493160, 2011;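 active means inhibition above about 35% when tested at 20 µM, limit read from the data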
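Test system: Recombinant HKDC1 (HK5) hexokinase enzyme, produced in-house | Input: HKDC1 at 5 µg/mL | Buffer or medium: Tris pH 8.0 buffer with MgCl2, Tween-20, BSA, BME | Schedule: 90 min reaction incubation at room temperature, dark | Technique: Resazurin-to-resorufin fluorescence via G6PDH and diaphorase coupling, 525/613 nm | Controls: DMSO wells with and without enzyme mix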
IMP-1 inh-2 – IMP-1 metallo-beta-lactamase inhibitors, confirmation, selectivity assay for selective VIM-2 inhibitor project, biochemical, epi-absorbance readout, triplicate. shares compounds with VIM-2 inhibitor. purified IMP-1, nitrocefin hydrolysis, epi-absorbance fluorescence. 1,300 tested, under 10 active. inhibition, % at 5.6 µM. AID 1856, 2009; call rule not given here
VIM-2 FRET inh – VIM-2 inhibitors in FRET format, confirmation, artefact control for selective VIM-2 inhibitor project, biochemical, epi-absorbance artifact exclusion. shares compounds with VIM-2 inhibitor. purified VIM-2, CCF2 FRET substrate hydrolysis. hit rate 23% among 1,300. inhibition, % at 5.6 µM;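 active means inhibition above the mean of all tested compounds plus 3 SD, cut at about 19% in these data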
TEM-1 counter – TEM-1 serine beta-lactamase inhibitors, counter-screen for VIM-2 inhibitor project, biochemical, epi-absorbance, HTS; hit rate 3% among 1,300; Purified TEM-1, nitrocefin hydrolysis, epi-absorbance fluorescence; inhibition, % at 5.6 µM; shares compounds with VIM-2 inhibitor;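 active means inhibition above that campaign's mean inhibition plus 3 SD, cut at about 0.46% in these data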
Target sequence (P62593 whole entry, looked up): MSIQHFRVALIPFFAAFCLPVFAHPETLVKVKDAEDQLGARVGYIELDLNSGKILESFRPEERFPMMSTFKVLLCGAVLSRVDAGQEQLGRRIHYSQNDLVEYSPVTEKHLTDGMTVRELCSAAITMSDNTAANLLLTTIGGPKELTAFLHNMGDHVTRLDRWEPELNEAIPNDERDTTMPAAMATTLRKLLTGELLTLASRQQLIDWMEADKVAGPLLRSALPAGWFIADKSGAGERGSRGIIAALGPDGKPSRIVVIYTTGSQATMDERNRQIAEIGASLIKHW
VIM-2 inh conf – VIM-2 metallo-beta-lactamase inhibitors, confirmation, biochemical, epi-absorbance, hits shared with IMP-1 screen | shares compounds with VIM-2 inhibitor | purified VIM-2, nitrocefin hydrolysis | inhibition, % at 5.6 µM | hit rate 96% among 1,300 | AID 2187, 2009;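 active means inhibition of the VIM-2 beta-lactamase enzyme above about 11% from the earlier first-round screen, limit read from the data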
A number is an active result; - = inactive; . = no result given. Hits are enriched below; roughly 2% of the tested compounds scored in any of these assays.

SMILES	IMP-1 inh-1	ATG4B inhibitor	VIM-2 inhibitor	beta cell repl	PvdQ acylase	HKDC1 inhibitor	IMP-1 inh-2	VIM-2 FRET inh	TEM-1 counter	VIM-2 inh conf
Cc1nc2c(C)cccc2c2c1CCN2c1ccccc1F	-	-	-	-	-	-	.	.	.	.
CCOC(=O)c1cc(C(=O)OCC)c(=O)[nH]c1N1CCCCC1	-	-	-	-	-	-	.	.	.	.
Cc1ccc2[nH]c3c(N4CCN(Cc5ccc6c(c5)OCO6)CC4)ncnc3c2c1	-	.	-	.	.	.	.	.	.	.
C[C@H](CO)N1C[C@H](C)[C@@H](CN(C)Cc2ccc(Oc3ccccc3)cc2)Oc2c(NC(=O)c3ccncc3)cccc2C1=O	.	-	.	-	-	-	.	.	.	.
COc1cccc(N2CCc3c(C)nc4ccc(Cl)cc4c32)c1	-	-	21.9	.	-	-	-	-	-	29.5
CCOC(=O)N=S(N)(=O)c1ccccc1 (stereo not drawn)	-	-	23	-	-	-	-	51	-	34
CCOC(=O)c1ccccc1N/C=C1\CCCCC1=O	-	-	13.8	-	-	-	-	23.9	-	26.6
COc1ccc(C2C(C(=O)c3ccco3)=C(O)C(=O)N2CC2CCCO2)cc1OC (stereo not drawn)	-	-	-	-	-	-	.	.	.	.
CC(CC(=O)N1CCN(c2ccc(C(F)(F)F)cn2)CC1)n1ccnc1 (stereo not drawn)	-	-	-	-	-	-	.	.	.	.
CCN1CCN(c2ccc(NC(=O)c3ccc(Br)o3)cc2)CC1	-	-	15	-	-	-	-	-	-	24
O=C(CCN1CCN(c2ccccc2)CC1)N/N=C/c1ccc([N+](=O)[O-])o1	-	-	-	-	-	-	.	.	.	.
Cc1ccc2cc(/C=C(\C#N)C(N)=O)c(N3CCCCC3)nc2c1	-	-	-	-	-	-	.	.	.	.
CCOC(=O)c1cnc(-n2nc(C)cc2C)nc1NCc1ccc2c(c1)OCO2	-	-	57.7	-	-	-	-	-	1.6	88.6
CCOC(=O)c1sc(NC(=O)CCN2CCC(C)CC2)c(C(=O)OCC)c1C	-	-	-	-	-	-	.	.	.	.
COC(=O)C=C1CCC2C3CCC4=CC(=O)C(Br)CC4(C)C3C(=O)CC12C (stereo not drawn)	.	-	.	.	-	-	.	.	.	.
CCOC(=O)c1sc(NC(=O)CCN2CCN(CC)CC2)c(C(=O)OCC)c1C	-	-	13.7	-	-	-	-	-	-	26.6
CC(=O)c1cc(-c2ccc(F)cc2)n(CCC(=O)Nc2cccc(C)n2)c1C	-	-	-	-	-	-	.	.	.	.
OCCCc1n[nH]c(=S)n1-c1ccccc1	-	-	23.2	-	-	-	-	37.8	-	27.4
c1ccc(Cn2c3ccccc3c3nnc(SCCN4CCCCC4)nc32)cc1	-	-	27.1	-	.	-	-	-	-	42.4
COc1cccc(CN(C)CCCn2ccc(NC(=O)OCc3ccccc3)nc2=O)c1	.	-	.	.	-	-	.	.	.	.
Cc1ccccc1Nc1nc(N)nc(CSc2nnc(-c3ccccc3)n2C)n1	-	-	-	-	-	-	.	.	.	.
O=C(OCC(=O)N1CCc2ccccc21)c1c2c(nc3ccccc13)CCCC2	-	-	-	-	-	-	.	.	.	.
CCCc1cc(=O)oc2c(C)c(OCC(=O)NC3CCN(Cc4ccccc4)CC3)ccc12	-	-	16.0	-	-	-	-	-	-	27.4
CCCn1c2ccc(C)cc2c2nnc(SCCN3CCCCC3)nc21	-	-	22.1	-	-	-	-	-	-	21.4
COc1ccc(C(=O)CNc2cccc(F)c2)cc1	-	-	-	-	-	-	.	.	.	.
SMILES	IMP-1 inh-1	ATG4B inhibitor	VIM-2 inhibitor	beta cell repl	PvdQ acylase	HKDC1 inhibitor	IMP-1 inh-2	VIM-2 FRET inh	TEM-1 counter	VIM-2 inh conf
C=CCn1c(=O)n2ncnc2c2c3c(sc21)CCCC3	-	-	14.6	.	-	-	-	-	-	38.8
Cc1c(C(=O)N(C)C(C)c2ccccn2)oc2c(F)cccc12 (stereo not drawn)	-	-	-	-	-	-	.	.	.	.
CCN1CCN(C(=O)C2CCC(=O)N(Cc3cccc(C(F)(F)F)c3)C2)CC1 (stereo not drawn)	-	-	27	-	-	-	-	-	-	-
O=C(COc1ccc2c3c(c(=O)oc2c1)CCC3)NC1CCN(Cc2ccccc2)CC1	-	-	27.9	-	-	-	-	-	0.7	39.0
CCn1c(-c2nn(-c3ccc(C)cc3)ccc2=O)n[nH]c1=S	-	-	14	-	-	-	-	33	-	22
CCCn1c(C(C)C)n[nH]c1=S	-	-	26	-	-	-	-	54	-	35
COCCCNc1c2c3c(cccc3[nH]c1=O)C(=O)c1ccccc1-2	-	-	34.4	-	-	-	72.9	-	137.4	87.4
Cc1ccc2[nH]c(C)c(/C=C/c3cc[n+](C)cc3)c2c1	-	-	16.3	-	-	-	-	-	-	26.2
O=C(CSCc1ccc(F)cc1)NCc1ccco1	-	-	-	-	-	-	.	.	.	.
O=C(Nc1ccc(C(=O)O)cc1)/C(=C\C=C\c1ccccc1)NC(=O)c1ccccc1Br	-	-	-	-	-	-	.	.	.	.
Cc1cccc(-n2c(C)n[nH]c2=S)c1C	-	-	12	-	-	-	-	40	-	24
O=S(=O)(NCc1ccccc1Cl)c1cccs1	-	-	-	-	-	-	.	.	.	.
O=C(CNCc1ccccn1)N1CCc2ccccc2C1	-	-	30	-	-	-	-	-	-	50
NS(=O)(=O)c1ccc(NC(=S)NNC(=O)CCC(=O)Nc2ccccc2Cl)cc1	-	-	-	-	-	-	.	.	.	.

Assay outcomes: PubChem BioAssay, several laboratories
